Results reported in ChEMBL document CHEMBL4513216, “Probing the Open Global Health Chemical Diversity Library for Multistage-Active Starting Points for Next-Generation Antimalarials” (ACS Infect Dis, 2020).

Assay: Toxicity liver stage against HepG2, at 10uM
Type: cell-based
Design: test concentration 10 uM, cell line HepG2-A16-CD81EGFP
Settings: human, HepG2-A16-CD81EGFP cells; read-out: INHIBITION
In short: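 Uninfected HepG2-A16-CD81EGFP cells, 3 × 10^3 per well, 1536-well, plated on prespotted compound at 10 μM final, parasite-free screening media added to match infected plates; puromycin 10 μM positive, DMSO 0.5% negative; run in parallel with 48 h PbLuc assay at 37 °C, 5% CO2; viability by CellTiter-Glo luminescence, normalized to controls.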

Compared with Cc1nc(C)n(CC2CCCCN2CC(=O)Nc2nnc(C)s2)n1 (stereo unspecified), CCCn1nc(C(=O)N2CCCC2c2noc(C)n2)ccc1=O (stereo unspecified) is higher in cytotoxicity at 10 µM: -10.6% for the first, 3.57% for the second.

First: c1csc(CN2CCCn3nnc(COCC4CC4)c3C2)n1
Second: c1csc(CN2C[C@H](OCC3CCOCC3)[C@H]3COC[C@H]32)n1
The cytotoxicity at 10 µM of the first is lower: -101% for the first, -3.76% for the second.

Going from COc1ccc2c(c1)sc(=NC(=O)CSCC(=O)Nc1nccs1)n2C to COc1ccc(CCN2CCN(C(=O)c3scnc3C)CC2)cc1, the cytotoxicity at 10 µM rises from -8.36% to -8.31%.

First: COC(=O)c1cccc(S(=O)(=O)NC(=O)COC2CCCC2)c1
Second: O=C(NCCNc1ccccn1)NC1CCCC1
The cytotoxicity at 10 µM of the first is higher: -1.03% for the first, -5.81% for the second.

Going from CCc1noc(C(C)N2CCN(CCN3CCCC3=O)CC2)n1 (stereo unspecified) to CCc1nc(CN(C)C2CCN(Cc3nnc(C4CCC4)o3)C2)no1 (stereo unspecified), the cytotoxicity at 10 µM rises from -9.37% to 0.239%.

First: COc1ccc(C)cc1NC(=O)Nc1cnc(N2CCN(C)CC2)nc1
Second: CC(=O)N1CCN(C(=O)Nc2cnc3c(cnn3C(C)C)c2)CC1
The cytotoxicity at 10 µM of the first is higher: 5.06% for the first, -0.192% for the second.

Compared with COc1ccc(OC)c(-c2nc(CN(C)Cc3nncn3C)c(C)o2)c1, COc1cc(CNc2nc(C(F)(F)F)no2)cc(OC)c1OC is higher in cytotoxicity at 10 µM: -9.57% for the first, 1.66% for the second.

Going from O=S(=O)(C1CC1)N1CCC2(CCCN(c3ncc(F)cn3)C2)C1 (stereo unspecified) to CCc1ncc(C(=O)N2CCCN(C3CCCC3)CC2)cn1, the cytotoxicity at 10 µM falls from 11.5% to -7.38%.

First: COCCNC(=O)c1cc(S(=O)(=O)N2CCCCC2)cs1
Second: COCCNC(=O)N1CCCC1COc1ccccc1 (stereo unspecified)
The cytotoxicity at 10 µM of the first is lower: -8.94% for the first, 2.04% for the second.

Going from Nc1cc(C(=O)NCC2CCN(Cc3ccncc3F)C2)ccn1 (stereo unspecified) to CC(=O)N(Cc1ncc(C)o1)C1CCN(CCc2ccncc2)C1 (stereo unspecified), the cytotoxicity at 10 µM rises from -24.2% to 1.3%.

First: CN(Cc1cccs1)C(=O)CN1CCOC(Cn2cncn2)C1 (stereo unspecified)
Second: Cc1cnn(C2CN(CC(=O)NCCc3ccsc3)C2)c1
The cytotoxicity at 10 µM of the first is lower: -23.7% for the first, -3.86% for the second.

Going from Cc1ccc(-n2ccnc2)c(C(=O)NCCOCC(F)(F)F)c1 to Cc1cc(F)ccc1-n1cc(O)c(C(=O)NCC[S+](C)[O-])n1 (stereo unspecified), the cytotoxicity at 10 µM rises from -136% to 9.38%.

First: COc1cccc(C2CC(=O)Nc3nc(N)sc32)c1OC (stereo unspecified)
Second: O=C1CC(c2ccc(C(=O)O)cc2)c2ncn(-c3cccnc3)c2N1 (stereo unspecified)
The cytotoxicity at 10 µM of the first is higher: 3.74% for the first, -1.64% for the second.

First: CCn1nc(CNC(C)(C)CO)c(-c2ccccc2)n1
Second: CCN1CCCC(C)(C(=O)NCc2nncn2CCc2ccccc2)C1 (stereo unspecified)
The cytotoxicity at 10 µM of the first is higher: 8.96% for the first, -10.2% for the second.

First: CC(C)n1cc(CN2CCCN(C(=O)C3CCCN3C)CC2)cn1 (stereo unspecified)
Second: CC(C)n1cc(CN2CCCN(C(=O)COC3CCCC3)CC2)cn1
The cytotoxicity at 10 µM of the first is higher: -10% for the first, -15.5% for the second.

Compared with COCCO[C@H]1CCN(C(=O)NC2CC2)[C@H]1Cc1cnn(C)c1, Cn1cc(CN2CC[C@@H]3[C@H]2CCC(=O)N3c2ccccc2)cn1 is lower in cytotoxicity at 10 µM: 8.36% for the first, 7.42% for the second.

Going from Cc1nccn1CCC1CCNCC1 to CC(C)(C)CN1CCN(CC2CC2)C(CCO)C1 (stereo unspecified), the cytotoxicity at 10 µM falls from -2.36% to -2.42%.

First: CC(C)NC(=O)c1ccc2c(c1)nc1n2CCN(c2ccccc2)C1
Second: Cn1c(-c2cc3n(n2)CCCN(CC(=O)O)C3)nc2ccccc21
The cytotoxicity at 10 µM of the first is lower: -3.99% for the first, 2.68% for the second.

First: Cc1[nH]ncc1CCCNC(=O)N1CCOC(C)C1 (stereo unspecified)
Second: CCCc1n[nH]c(C2CN(C(=O)C3=COCCC3)CCO2)n1 (stereo unspecified)
The cytotoxicity at 10 µM of the first is higher: 3.14% for the first, -5.04% for the second.

First: N#Cc1ccc(CNc2cccc(C(=O)N3CCOCC3)c2)cc1
Second: Cc1ccc(C(=O)Nc2ccc(N3CCC(O)CC3)c(C#N)c2)s1
The cytotoxicity at 10 µM of the first is higher: -4.34% for the first, -5.71% for the second.

First: Cc1noc([C@@]23CCO[C@@H]2CCN(S(=O)(=O)c2cccnc2)C3)n1
Second: CNS(=O)(=O)c1ccc(C(=O)N2CCCC2c2cnn(C)c2)o1 (stereo unspecified)
The cytotoxicity at 10 µM of the first is lower: -103% for the first, -8.28% for the second.

First: O=C1CCCC2(CCN(C(=O)c3cnccn3)CC2)N1
Second: CC(C)(O)CN1CCN(C(=O)c2cccc3[nH]ncc23)CC1
The cytotoxicity at 10 µM of the first is lower: -12.9% for the first, 3.28% for the second.

Going from Cc1nc2c(c(N3CCCC(CO)C3)n1)CCN(Cc1ccco1)CC2 (stereo unspecified) to Cc1ccc(CN2CCc3nc(C(C)C)nc(O)c3CC2)s1, the cytotoxicity at 10 µM rises from -0.044% to 0.913%.

Going from CCn1ncnc1CN(C/C=C/c1ccccc1)CCOC to COCCn1cncc1CN1CCC(C(C)=O)(c2ccccc2)CC1, the cytotoxicity at 10 µM falls from 4.3% to 1.92%.

Going from Cc1nn(C)c(C)c1C1CCCN1C(=O)Cc1cn2ccsc2n1 (stereo unspecified) to Cc1nn(C)c(C)c1C1CCCN1C(=O)c1cc[nH]n1 (stereo unspecified), the cytotoxicity at 10 µM rises from -45.2% to 1.35%.

Going from CNC(=O)CSc1nc2c(cnn2Cc2ccc(F)cc2)c(=O)[nH]1 to CN(C)CCOCC1CN(Cc2ccc(F)cc2)Cc2nnn(C)c21 (stereo unspecified), the cytotoxicity at 10 µM rises from -16% to 4.59%.

Compared with Cc1ccccc1NC(=O)Nc1c[nH]c(=O)[nH]c1=O, CC(C)n1c(=O)[nH]c2cn(-c3ccccc3)c(=O)n21 is lower in cytotoxicity at 10 µM: 3.54% for the first, -7.01% for the second.

Going from CCn1nc(C)c(CN(CCOC)C(=O)c2cnc(C)nc2O)c1C to CCn1nc(CC(C)C)cc1C(=O)NCCn1cccc1, the cytotoxicity at 10 µM falls from -2.27% to -5.94%.

First: O=C([C@H]1COC[C@H]2CN(C3CCCC3)C[C@H]21)N1CCOCC1
Second: CCN1C[C@H]2CCN(C(=O)NC)CC[C@H]2S1(=O)=O
The cytotoxicity at 10 µM of the first is lower: -105% for the first, 4% for the second.

Going from Cn1nnc2c1CCN(C(C(=O)N1CCCCC1)c1ccccc1)C2 (stereo unspecified) to CN(Cc1nnc(C2CC2)o1)Cc1ccccc1N1CCOCC1, the cytotoxicity at 10 µM falls from -2.56% to -7.83%.

Compared with Cn1cc(CNCC2(O)CCCN(Cc3ccc(F)c(F)c3)C2=O)cn1 (stereo unspecified), CN(C)S(=O)(=O)c1ccc(CNC(=O)c2cn3c(n2)CNCC3)cc1 is higher in cytotoxicity at 10 µM: -14.5% for the first, 16.9% for the second.

Going from CCC(C)c1cc(C(=O)N(CC(=O)NC)c2cccc(F)c2)on1 (stereo unspecified) to Cc1cc(OCc2cccc(F)c2)ccc1NC(=O)C(C)NC(N)=O (stereo unspecified), the cytotoxicity at 10 µM falls from 6.33% to -1.47%.

Compared with CC(NC(=O)Nc1cc(F)cc(F)c1)c1nc[nH]n1 (stereo unspecified), O=C(NCc1ccccc1CO)Nc1ccc2c(c1)CCC2 is higher in cytotoxicity at 10 µM: -4.02% for the first, 3.09% for the second.

Compared with Cc1cnc(C(C)(C)NC(=O)NCc2ccon2)s1, Cc1ncc(COc2ccc(N(C)S(C)(=O)=O)cc2)s1 is higher in cytotoxicity at 10 µM: -6.75% for the first, 5.89% for the second.

Compared with Nc1nc(SCc2ccc3c(c2)OCO3)ns1, Cc1ccc(C(=O)N2CCN(CC(O)c3ccc(F)cc3)CC2)s1 (stereo unspecified) is lower in cytotoxicity at 10 µM: -0.681% for the first, -8.93% for the second.

Going from Cc1nn(C)cc1C1=NS(=O)(=O)N(C)C(C(=O)Nc2ccc(Br)cc2)=C1 to CCn1cc(CN(C)S(=O)(=O)c2ccc(C(C)C)cc2)cn1, the cytotoxicity at 10 µM rises from 3.46% to 20.1%.

Going from O=C(NCc1ccco1)[C@H]1CC[C@@H]2[C@@H](CCN2Cc2cccnc2)O1 to O=C(NC[C@H]1C[C@@H]2CN(C(=O)c3ccco3)C[C@@H]2O1)c1ccsc1, the cytotoxicity at 10 µM falls from -3.68% to -90.8%.

First: O=C(CCN1CCCC1)Nc1c2c(cc3c1CCC3)CCC2
Second: CC(=O)N1CCC1c1cc(NC2CCOCC2)nc(C)n1 (stereo unspecified)
The cytotoxicity at 10 µM of the first is higher: 6.3% for the first, 1.79% for the second.

Compared with F[C@@H]1CN(CC2CC2)C[C@@H]1OCc1nc2ccc(C(F)(F)F)cc2[nH]1, CN1C[C@@H](C(=O)NCC(F)(F)F)[C@@]2(CCc3ccccc3C(=O)N2)C1 is higher in cytotoxicity at 10 µM: -6.22% for the first, 6.22% for the second.

Going from Cc1nc(-c2cccc(N3CCC(NC4CCOCC4)CC3)c2)cs1 to CC(C)CC(=O)N[C@H](C)c1c(-c2ccc(Cl)cc2)noc1C(=O)O, the cytotoxicity at 10 µM rises from -10.1% to 4.76%.

With CC(C)(CCS(C)(=O)=O)CNC(=O)NC1CCCC1(C)C (stereo unspecified) the cytotoxicity at 10 µM was 6.7%.
